Laboratory results taken from ChEMBL document CHEMBL2093137, “WHO-TDR NTD Screening”.
Values after ≈ are worked out from the molar mass of the structure shown.

Legend:
[1] = tested on: Trypanosoma brucei brucei; experiment: WHO-TDR: Human African Trypanosomiasis (HAT); type: functional, organism-based; details: Squib-427
How it was run: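 A diverse library of 10,000 compounds from Life Chemicals, filtered for drug-likeness and reactive groups, was screened against bloodstream forms of Trypanosoma brucei Squib 427 strain in a whole-organism assay. Previously published standard procedures were followed, with reference drugs serving as positive controls. Antiparasitic potency is given as IC50.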

Onchocerca ochengi [2] = experiment: (§1) WHO-TDR: Onchocerciasis; type: functional; parameters: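 at 12.5 µM on microfilariae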
How it was run: (§2)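 Microfilariae of Onchocerca ochengi or Onchocerca lienalis, animal pathogens standing in for the human parasite, were exposed to compounds in a whole-organism screen. The compounds came from a 10,000-compound diverse Life Chemicals library filtered for drug-likeness and reactive groups. Results are expressed as percent inhibition and IC50.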

Leishmania infantum = experiment: WHO-TDR: Leishmaniasis; type: functional, organism-based, Mus musculus; details: Macrophage
How it was run: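 A diverse library of 10,000 compounds from Life Chemicals, filtered for drug-likeness and reactive groups, was screened against whole organisms. The targets were intracellular amastigotes of Leishmania infantum MHOM/MA(BE)/67 growing in murine peritoneal macrophages. Previously published standard procedures were followed, with a reference drug as positive control. Antiparasitic potency is given as IC50.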

Trypanosoma cruzi = experiment: WHO-TDR: Chagas disease; type: functional, organism-based, Homo sapiens; details: MRC5
How it was run: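 Following previously published standard procedures, with a reference drug as positive control, a whole-organism assay was run on Trypanosoma cruzi Tulahuen CL2 beta-galactosidase strain amastigotes inside MRC-5SV2 human lung fibroblast host cells. The 10,000 compounds tested formed a diverse Life Chemicals library filtered for drug-likeness and reactive groups. Results are expressed as IC50 for antiparasitic potency.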

Plasmodium falciparum K1 = experiment: WHO-TDR: Malaria; type: functional, organism-based, Homo sapiens; details: Erythrocyte
How it was run: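 A diverse library of 10,000 compounds from Life Chemicals, filtered for drug-likeness and reactive groups, was screened against the intra-erythrocytic Plasmodium falciparum K1 strain in human red blood cells. Previously published standard procedures were followed, with a reference drug as positive control. Antiplasmodial potency is given as IC50.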

Onchocerca ochengi [3] = experiment: as §1; type: functional; parameters: concentration or dose not given beside the values; how it was run: as §2; remark: listed apart in the source
Schistosoma mansoni = experiment: WHO-TDR: Schistosomiasis; type: functional; parameters: concentration or dose not given beside the values
How it was run: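 In this whole-organism assay, larval and/or adult worms of Schistosoma mansoni (Puerto Rican strain) were exposed to compounds from a diverse Life Chemicals library of 10,000 members. A reference drug served as positive control. Activity is stated as percent inhibition and IC50.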

[4] = WHO-TDR: Cytotoxicity; type: toxicity, cell-based; details: human, MRC5 cells

**Q.** What does the source list for `Cc1cc(NC(=O)c2cccs2)n(-c2nc3c(c(=O)[nH]2)CCC3)n1`?
**A.** IC50 [1]: 3.2 µg/mL (≈ 9.37 µM); % Inhibition (Onchocerca ochengi [2]): 0%; IC50 (Leishmania infantum): 5.3 µg/mL (≈ 15.5 µM); IC50 (Trypanosoma cruzi): 0.56 µg/mL (≈ 1.64 µM); IC50 (Plasmodium falciparum K1): 10.2 µg/mL (≈ 30 µM); % Inhibition (Onchocerca ochengi [3]): 0%; % Inhibition (Schistosoma mansoni): 0%; IC50 [4]: 2.03 µg/mL (≈ 5.94 µM)

**Q.** Which IC50 [1] does the source give for `O=C(Nc1nc(-c2ccncc2)cs1)C1CCCN(S(=O)(=O)c2cccs2)C1` (stereo not given) here?
**A.** 4.33 µg/mL (≈ 9.95 µM)

**Q.** What about the “% Inhibition” value (Onchocerca ochengi [2]) of the same molecule?
**A.** 50%

**Q.** And the IC50 (Leishmania infantum)?
**A.** > 13 µg/mL

**Q.** And the IC50 (Trypanosoma cruzi)?
**A.** 0.534 µg/mL (≈ 1.23 µM)

**Q.** And the IC50 (Plasmodium falciparum K1)?
**A.** > 13 µg/mL

**Q.** And the “% Inhibition” value (Onchocerca ochengi [3])?
**A.** 0%

**Q.** And the “% Inhibition” value (Schistosoma mansoni)?
**A.** 0%

**Q.** What about the IC50 [4] of the same molecule?
**A.** 9.25 µg/mL (≈ 21.3 µM)

**Q.** For `O=C(Nc1onc2c1CCC2)c1cccc(F)c1`, which IC50 [1] is on record?
**A.** 2.42 µg/mL (≈ 9.83 µM)

**Q.** And the “% Inhibition” value (Onchocerca ochengi [2])?
**A.** 100%

**Q.** And the IC50 (Leishmania infantum)?
**A.** > 7.39 µg/mL

**Q.** What about the IC50 (Trypanosoma cruzi) of the same molecule?
**A.** 2.12 µg/mL (≈ 8.63 µM)

**Q.** And the IC50 (Plasmodium falciparum K1)?
**A.** > 7.39 µg/mL

**Q.** What about the “% Inhibition” value (Onchocerca ochengi [3]) of the same molecule?
**A.** 0%

**Q.** What about the “% Inhibition” value (Schistosoma mansoni) of the same molecule?
**A.** 0%

**Q.** And the IC50 [4]?
**A.** 4.88 µg/mL (≈ 19.8 µM)

**Q.** What does the source list for `CC1(C)COc2ccc(NS(=O)(=O)c3cccc4ccccc34)cc2NC1=O`?
**A.** IC50 [1]: 6.16 µg/mL (≈ 15.5 µM); % Inhibition (Onchocerca ochengi [2]): 100%; IC50 (Leishmania infantum): > 11.9 µg/mL; IC50 (Trypanosoma cruzi): > 11.9 µg/mL; IC50 (Plasmodium falciparum K1): > 11.9 µg/mL; % Inhibition (Onchocerca ochengi [3]): 0%; % Inhibition (Schistosoma mansoni): 0%; IC50 [4]: > 11.9 µg/mL

**Q.** Which IC50 [1] does the source give for `O=C(CSc1ncc(-c2ccccc2)[nH]1)N1CCCc2ccccc21` here?
**A.** > 10.5 µg/mL

**Q.** What about the “% Inhibition” value (Onchocerca ochengi [2]) of the same molecule?
**A.** 100%

**Q.** And the IC50 (Leishmania infantum)?
**A.** > 10.5 µg/mL

**Q.** What about the IC50 (Trypanosoma cruzi) of the same molecule?
**A.** > 10.5 µg/mL

**Q.** And the IC50 (Plasmodium falciparum K1)?
**A.** > 10.5 µg/mL

**Q.** And the “% Inhibition” value (Onchocerca ochengi [3])?
**A.** 0%

**Q.** And the “% Inhibition” value (Schistosoma mansoni)?
**A.** 0%

**Q.** And the IC50 [4]?
**A.** > 10.5 µg/mL

**Q.** What does the source list for `CN1CCN(C(CNC(=O)c2ccc(F)c(F)c2)c2ccc3c(c2)CCN3C)CC1` (stereo not given)?
**A.** IC50 [1]: > 12.4 µg/mL; % Inhibition (Onchocerca ochengi [2]): 100%; IC50 (Leishmania infantum): 4.03 µg/mL (≈ 9.71 µM); IC50 (Trypanosoma cruzi): > 12.4 µg/mL; IC50 (Plasmodium falciparum K1): 1.47 µg/mL (≈ 3.54 µM); % Inhibition (Onchocerca ochengi [3]): 0%; % Inhibition (Schistosoma mansoni): 0%; IC50 [4]: 3.34 µg/mL (≈ 8.05 µM)

**Q.** Which IC50 [1] does the source give for `Cc1nc2c(SCC#N)nnc(-c3ccccc3)c2s1` here?
**A.** 6.52 µg/mL (≈ 21.8 µM)

**Q.** And the “% Inhibition” value (Onchocerca ochengi [2])?
**A.** 25%

**Q.** What about the IC50 (Leishmania infantum) of the same molecule?
**A.** > 8.95 µg/mL

**Q.** And the IC50 (Trypanosoma cruzi)?
**A.** 0.444 µg/mL (≈ 1.49 µM)

**Q.** And the IC50 (Plasmodium falciparum K1)?
**A.** 6.75 µg/mL (≈ 22.6 µM)

**Q.** What about the “% Inhibition” value (Onchocerca ochengi [3]) of the same molecule?
**A.** 0%

**Q.** What about the “% Inhibition” value (Schistosoma mansoni) of the same molecule?
**A.** 0%

**Q.** And the IC50 [4]?
**A.** > 8.95 µg/mL

**Q.** Which results are given for `C=CCN1C(=O)C(C)(C)COc2ccc(NS(=O)(=O)c3ccc4c(c3)OCCO4)cc21`?
**A.** IC50 [1]: > 13.3 µg/mL; % Inhibition (Onchocerca ochengi [2]): 100%; IC50 (Leishmania infantum): > 13.3 µg/mL; IC50 (Trypanosoma cruzi): > 13.3 µg/mL; IC50 (Plasmodium falciparum K1): > 13.3 µg/mL; % Inhibition (Onchocerca ochengi [3]): 0%; % Inhibition (Schistosoma mansoni): 0%; IC50 [4]: > 13.3 µg/mL

**Q.** What does the source list for `Cc1nnc(NC(=O)COc2cccc3ccc(N4CCCC(C)C4)nc23)s1` (stereo not given)?
**A.** IC50 [1]: > 11.9 µg/mL; % Inhibition (Onchocerca ochengi [2]): 50%; IC50 (Leishmania infantum): 6.18 µg/mL (≈ 15.5 µM); IC50 (Trypanosoma cruzi): 0.407 µg/mL (≈ 1.02 µM); IC50 (Plasmodium falciparum K1): > 11.9 µg/mL; % Inhibition (Onchocerca ochengi [3]): 0%; % Inhibition (Schistosoma mansoni): 0%; IC50 [4]: > 11.9 µg/mL

**Q.** What does the source list for `CCCc1cc(=O)[nH]c(-n2nc(C)cc2NC(=O)COc2ccc(Cl)cc2Cl)n1`?
**A.** IC50 [1]: 0.47 µg/mL (≈ 1.08 µM); % Inhibition (Onchocerca ochengi [2]): 75%; IC50 (Leishmania infantum): > 13.1 µg/mL; IC50 (Trypanosoma cruzi): 0.395 µg/mL (≈ 0.904 µM); IC50 (Plasmodium falciparum K1): 5.1 µg/mL (≈ 11.7 µM); % Inhibition (Onchocerca ochengi [3]): 0%; % Inhibition (Schistosoma mansoni): 0%; IC50 [4]: 0.362 µg/mL (≈ 0.83 µM)

**Q.** Which IC50 [1] does the source give for `Cc1ccc(Cl)c2sc(N3CCN(C)CC3)nc12` here?
**A.** 3.05 µg/mL (≈ 10.8 µM)

**Q.** And the “% Inhibition” value (Onchocerca ochengi [2])?
**A.** 100%

**Q.** And the IC50 (Leishmania infantum)?
**A.** > 9.55 µg/mL

**Q.** And the IC50 (Trypanosoma cruzi)?
**A.** 2.38 µg/mL (≈ 8.46 µM)

**Q.** And the IC50 (Plasmodium falciparum K1)?
**A.** 3.31 µg/mL (≈ 11.7 µM)

**Q.** And the “% Inhibition” value (Onchocerca ochengi [3])?
**A.** 0%

**Q.** And the “% Inhibition” value (Schistosoma mansoni)?
**A.** 0%

**Q.** What about the IC50 [4] of the same molecule?
**A.** > 9.55 µg/mL

**Q.** Which IC50 [1] does the source give for `CCOC(=O)c1ccc(NC(=O)CC2CCCCN2S(=O)(=O)c2ccc(OC)cc2)cc1` (stereo not given) here?
**A.** 4.53 µg/mL (≈ 9.83 µM)

**Q.** And the “% Inhibition” value (Onchocerca ochengi [2])?
**A.** 0%

**Q.** And the IC50 (Leishmania infantum)?
**A.** > 13.8 µg/mL

**Q.** What about the IC50 (Trypanosoma cruzi) of the same molecule?
**A.** 0.449 µg/mL (≈ 0.975 µM)

**Q.** What about the IC50 (Plasmodium falciparum K1) of the same molecule?
**A.** > 13.8 µg/mL

**Q.** And the “% Inhibition” value (Onchocerca ochengi [3])?
**A.** 0%

**Q.** What about the “% Inhibition” value (Schistosoma mansoni) of the same molecule?
**A.** 0%

**Q.** And the IC50 [4]?
**A.** 2.03 µg/mL (≈ 4.4 µM)

**Q.** Which IC50 [1] does the source give for `Cc1cc(=O)[nH]c(-n2nc(C)cc2NC(=O)/C=C/c2ccc3c(c2)OCO3)n1` here?
**A.** 3.56 µg/mL (≈ 9.37 µM)

**Q.** What about the “% Inhibition” value (Onchocerca ochengi [2]) of the same molecule?
**A.** 0%

**Q.** And the IC50 (Leishmania infantum)?
**A.** 3.6 µg/mL (≈ 9.49 µM)

**Q.** What about the IC50 (Trypanosoma cruzi) of the same molecule?
**A.** 0.801 µg/mL (≈ 2.11 µM)

**Q.** And the IC50 (Plasmodium falciparum K1)?
**A.** 4.74 µg/mL (≈ 12.5 µM)

**Q.** And the “% Inhibition” value (Onchocerca ochengi [3])?
**A.** 0%

**Q.** What about the “% Inhibition” value (Schistosoma mansoni) of the same molecule?
**A.** 0%

**Q.** What about the IC50 [4] of the same molecule?
**A.** 3.73 µg/mL (≈ 9.85 µM)

**Q.** What does the source list for `Cc1cc(=O)[nH]c(-n2nc(C)cc2NC(=O)c2ccc(S(=O)(=O)N3CCCCC3)cc2)n1`?
**A.** IC50 [1]: 0.449 µg/mL (≈ 0.983 µM); % Inhibition (Onchocerca ochengi [2]): 0%; IC50 (Leishmania infantum): 4.43 µg/mL (≈ 9.71 µM); IC50 (Trypanosoma cruzi): 0.418 µg/mL (≈ 0.915 µM); IC50 (Plasmodium falciparum K1): 0.137 µg/mL (≈ 0.3 µM); % Inhibition (Onchocerca ochengi [3]): 0%; % Inhibition (Schistosoma mansoni): 25%; IC50 [4]: 0.445 µg/mL (≈ 0.975 µM)

**Q.** What does the source list for `Cc1ccc(S(=O)(=O)N2CCCCC2CC(=O)Nc2ccc(Cl)cc2)cc1` (stereo not given)?
**A.** IC50 [1]: 5.79 µg/mL (≈ 14.2 µM); % Inhibition (Onchocerca ochengi [2]): 0%; IC50 (Leishmania infantum): > 12.2 µg/mL; IC50 (Trypanosoma cruzi): 0.421 µg/mL (≈ 1.03 µM); IC50 (Plasmodium falciparum K1): > 12.2 µg/mL; % Inhibition (Onchocerca ochengi [3]): 0%; % Inhibition (Schistosoma mansoni): 0%; IC50 [4]: > 12.2 µg/mL
